Columns and labels:
Assay type in all cases: cell-based; call rule not given here
[1] = biological target: T1, Nuclear receptor subfamily 1 group I member 2 (Homo sapiens, UniProt O75469); assay: Partial agonist activity at human full-length PXR transfected in human HepG2 cells co-transfected with RXR assessed as reversal of rifaximin-induced transactivation at 50 uM after 18 hrs by luciferase reporter gene assay; conditions: hepg2, 18 h
T1 sequence (O75469 whole entry): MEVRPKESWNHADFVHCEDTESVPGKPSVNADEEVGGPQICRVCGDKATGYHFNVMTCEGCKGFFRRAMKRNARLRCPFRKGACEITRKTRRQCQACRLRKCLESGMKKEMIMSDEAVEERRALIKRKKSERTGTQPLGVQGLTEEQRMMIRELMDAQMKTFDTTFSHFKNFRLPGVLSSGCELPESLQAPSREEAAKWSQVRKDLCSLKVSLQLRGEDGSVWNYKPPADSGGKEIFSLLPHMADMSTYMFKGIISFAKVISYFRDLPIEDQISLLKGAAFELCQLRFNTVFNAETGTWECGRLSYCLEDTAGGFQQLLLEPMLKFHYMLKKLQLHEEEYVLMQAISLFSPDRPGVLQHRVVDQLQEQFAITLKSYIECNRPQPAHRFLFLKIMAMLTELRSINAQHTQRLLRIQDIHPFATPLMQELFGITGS
Summary of the method: (§1)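 HepG2 cells cotransfected with pSG5-hPXRT1, pSG5-RXR, pCMV-βgal and pGL3(henance)PXRE reporter. At 24 h post-transfection, primed 18 h with compound at 50 plus rifaximin at 10 (antagonist mode). Luciferase luminescence measured in lysates and normalized to β-galactosidase activity. Significance p < 0.05 vs rifaximin.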

[2] = biological target: T1, Nuclear receptor subfamily 1 group I member 2; assay: Antagonist activity at human full-length PXR transfected in human HepG2 cells co-transfected with pSG5-RXR assessed as reversal of rifaximin-induced transactivation at 10 to 25 uM after 18 hrs by luciferase reporter gene assay; conditions: hepg2, 18 h
Summary of the method: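 Dose–response antagonism test in a luciferase reporter assay: transfected HepG2 cells received compound at 10, 25 or 50 together with rifaximin 10 to assess reversal of rifaximin-driven PXR transactivation.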

[3] = biological target: T1, Nuclear receptor subfamily 1 group I member 2; assay: Antagonist activity at human full-length PXR transfected in human HepG2 cells co-transfected with pSG5-RXR assessed as reversal of rifaximin-induced transactivation at 50 uM after 18 hrs by luciferase reporter gene assay; conditions: hepg2, 18 h; summary of the method: as §1
[4] = biological target: T1, Nuclear receptor subfamily 1 group I member 2; assay: Agonist activity at human full-length PXR transfected in human HepG2 cells co-transfected with pSG5-RXR assessed as induction of transactivation by dual-luciferase reporter gene assay; conditions: for Activity: human, hepg2
Summary of the method: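 HepG2 cells grown at 37 °C in MEM with Earle's salts, 10% FBS, 1% L-glutamine, 1% penicillin/streptomycin, seeded at 5 × 10^4 cells/well. Cotransfected with pSG5-hPXRT1, pSG5-RXR, pGL4.70-Renilla and pGL3(henance)PXRE reporter. Treated with rising concentrations (1, 10, 50) with rifaximin as positive control. Dual-luciferase readout; firefly RLU divided by Renilla RLU; EC50 from concentration–response curve.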

Structure (SMILES)	Activity [1]	Activity [2]	Activity [3]	EC50 [4]	Activity [4]
CC(C)[C@H](C)CC[C@@H](C)[C@H]1CCC2=C3CC[C@H]4[C@@H](C)[C@@H](O)CC[C@]4(C)[C@H]3CC[C@@]21C	Active	Not Active	Active		
CC(C)[C@H](C)CC[C@@H](C)[C@H]1CCC2=C3CC[C@H]4[C@H](C)[C@H](O)CC[C@]4(C)[C@H]3CC[C@@]21C	Active			18 µM	Dose-dependent effect
C=C1[C@@H](O)CC[C@@]2(C)[C@H]1CCC1=C3CC[C@H]([C@H](C)CCC=C(C)C)[C@@]3(C)CC[C@@H]12	Active			21 µM	Dose-dependent effect
